As usually defined, the IC50 is the concentration that gives 50% inhibition. As usually defined, the ED50 is the dose at which the effect has come halfway, by size or by number of responders.

Experiment [1] concerns the target Adrenergic receptor alpha. Description: In vitro binding activity against Alpha receptor in rat brain using [3H]prazosin. The class given is tissue-based. The method in brief: (§1)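 Whole rat brain minus cerebellum homogenized and washed twice in 50 mM Tris-HCl pH 7.7, resuspended in Tris pH 8.0. Incubated in triplicate with 0.22 nM (final) [3H]prazosin and drug, 25 °C, 30 min. Blank was 50 μM norepinephrine. Filtered through glass fiber and scintillation counted. IC50 from three log concentrations in triplicate.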

The next experiment has as its target D(2) dopamine receptor (Rattus norvegicus, UniProt P61169). Description: Binding affinity to dopamine receptor D2 in the rat brain using [3H]NPA as radioligand. The class given is tissue-based. An outline of the steps: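 Rat brain D2 binding with [3H]NPA as ligand. IC50 taken from dose-response curves over three log concentrations of test compound, each in triplicate.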

Experiment [2] relates to Rattus norvegicus. Description: Antipsychotic activity determined in vivo by inhibition of amphetamine induced locomotor behavior in rats by the sc administration. The class given is functional. The method in brief: (§2)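 Male Sprague-Dawley rats (275–325 g, eight per group) habituated overnight in automated activity boxes, then dosed with test compound suspended in 90% saline/5% ethanol/5% Emulphor. d-Amphetamine sulfate 1.36 mg/kg given 1 h later. Floor quadrant crossings counted over 3 h. ANOVA with Dunnett's test; ED50 and 95% confidence limits by probit analysis of means converted to percent inhibition.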

In experiment [3] the test system is Rattus norvegicus. The experiment can be described thus: Compound was evaluated for inhibition of apomorphine induced stereotypy behavior in rats after sc administration. The class given is functional. The method in brief:
(§3)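 Male Sprague-Dawley rats (250–300 g, five per group) given test drug (2 mL/kg) or saline. At 1, 3 and 5 h they received apomorphine 0.75 mg/kg sc in water with 0.1% ascorbic acid. Stereotypy was rated every 10 min up to 50 min. ANOVA then Dunnett's t test over half-log dose multiples; MED was the lowest significant dose.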

Experiment [4] deals with Rattus norvegicus. Description: Compound was evaluated for the inhibition of haloperidol induced catalepsy behavior in rats after sc administration. The class given is functional. Also noted: unit not given here. An outline of the steps: (§4)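 Catalepsy was tested on a horizontal rod after 3 h. Test drug or vehicle was then given and catalepsy duration scored every 30 min for 2.5 h. One-way ANOVA with Dunnett's test over half-log dose multiples; MED was the lowest significant dose.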

Experiment [5] addresses T1, 5-hydroxytryptamine receptor 1A (Rattus norvegicus, UniProt P19327).
T1 sequence (P19327 whole entry): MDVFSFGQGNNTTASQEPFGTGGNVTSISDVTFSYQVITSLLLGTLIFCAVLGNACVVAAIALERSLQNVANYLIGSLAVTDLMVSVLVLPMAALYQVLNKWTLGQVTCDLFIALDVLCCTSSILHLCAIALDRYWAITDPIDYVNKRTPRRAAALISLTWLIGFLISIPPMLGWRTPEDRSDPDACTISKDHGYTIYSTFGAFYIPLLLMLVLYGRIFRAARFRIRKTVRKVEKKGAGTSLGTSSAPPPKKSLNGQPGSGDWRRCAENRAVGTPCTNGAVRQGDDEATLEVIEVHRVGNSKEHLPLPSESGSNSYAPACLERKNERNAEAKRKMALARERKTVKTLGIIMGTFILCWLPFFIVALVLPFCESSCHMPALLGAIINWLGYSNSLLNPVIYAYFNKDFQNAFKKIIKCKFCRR
The experiment can be described thus: Binding affinity to 5-hydroxytryptamine 1A receptor in the rat brain using [3H]8-hydroxy-2-(di-n-propylamine)tetralin as radioligand. It is filed as tissue-based. An outline of the steps: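 Rat forebrain P2 membranes: lysed in 5 mM Tris acetate pH 7.4, washed, preincubated 30 min at 30 °C. Incubated with [3H]-8-OH-DPAT and test drug, 30 °C, 20 min; filtered, scintillation counted.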

Experiment [6] has as its target T2, Serotonin 2 (5-HT2) receptor (Rattus norvegicus, UniProt P30994+P08909+P14842). Description: (§5) Compound was evaluated In vitro for its activity by binding to 5-hydroxytryptamine 2 receptor in the rat brain using [3H]ketanserin as radioligand. It is filed as tissue-based.
In experiment [7] the target is Adrenergic receptor alpha. The experiment can be described thus: Compound was evaluated In vitro for its activity by binding to Alpha adrenergic receptor in the rat brain using [3H]prazosin as radioligand. The class given is tissue-based.
For experiment [8], the system named is Rattus norvegicus. Description: Compound was evaluated for the inhibition of apomorphine induced stereotypy behavior in rats after sc administration. It is filed as functional. Set-up: unit not given here. An outline of the steps: as §3
Experiment [9] has as its system Rattus norvegicus. The experiment can be described thus: Compound was evaluated for the inhibition of haloperidol induced catalepsy behavior in rats after sc administration; Inactive. It is filed as functional, organism-based.
The target in experiment [10] is T2, Serotonin 2 (5-HT2) receptor. The experiment can be described thus: Compound was evaluated for its activity by binding to 5-hydroxytryptamine 2 receptor in the rat brain using [3H]ketanserin as radioligand. It is filed as tissue-based. The method in brief:
(§6)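 Frozen male Sprague-Dawley rat brain cut into 20-μm cryostat sections. Incubated in 50 mM Tris pH 7.5 with 1 nM [3H]ketanserin and test drug, room temperature, 30 min; nonspecific binding with 2 μM pipamperone. Washed in ice-cold buffer, exposed to tritium film 6 weeks, read by densitometry.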

Experiment [11] shares this target. The experiment is described as §5. The class given is tissue-based. An outline of the steps:
as §6
The source holds these as a separate data set.

Experiment [12] concerns Rattus norvegicus. Description: Antipsychotic activity determined in vivo by inhibition of amphetamine induced locomotor behavior in rats by the po administration. The class given is functional. The method in brief:
as §2

Experiment [13] has as its system Rattus norvegicus. Description: Compound was evaluated for the inhibition of haloperidol induced catalepsy behavior in rats after po administration. It is filed as functional. An outline of the steps: as §4
The target in experiment [14] is Adrenergic receptor alpha. The experiment can be described thus: Compound was evaluated In vitro for its activity by binding to Alpha receptor in the rat brain using [3H]prazosin as radioligand. The class given is tissue-based. An outline of the steps: as §1
The test system of experiment [15] is Rattus norvegicus. The experiment can be described thus: Compound was evaluated for the inhibition of apomorphine induced stereotypy behavior in rats after ip administration. It is filed as functional. An outline of the steps:
as §3

Experiment [16] relates to Rattus norvegicus. Description: Compound was evaluated for the inhibition of apomorphine induced stereotypy behavior in rats after po administration. It is filed as functional. An outline of the steps:
as §3

Active and inactive are the calls of the source. The calls are words filed in the database; no cut-off is given here.

Chain of D(2) dopamine receptor (P61169 whole entry): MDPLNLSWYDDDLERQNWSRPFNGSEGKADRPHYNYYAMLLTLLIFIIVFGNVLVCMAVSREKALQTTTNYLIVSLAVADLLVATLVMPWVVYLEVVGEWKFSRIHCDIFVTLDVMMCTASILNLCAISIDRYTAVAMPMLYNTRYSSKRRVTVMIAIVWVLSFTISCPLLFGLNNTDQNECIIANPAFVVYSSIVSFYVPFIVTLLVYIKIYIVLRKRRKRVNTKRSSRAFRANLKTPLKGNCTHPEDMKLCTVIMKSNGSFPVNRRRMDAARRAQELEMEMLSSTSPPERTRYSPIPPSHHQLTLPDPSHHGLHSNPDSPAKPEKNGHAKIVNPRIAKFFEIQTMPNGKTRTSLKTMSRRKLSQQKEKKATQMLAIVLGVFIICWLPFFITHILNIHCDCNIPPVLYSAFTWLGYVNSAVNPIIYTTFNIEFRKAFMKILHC

Turning to `Cc1sc(N)nc1-c1ccc(CCN2CCN(c3cccc4ccccc34)CC2)cc1`, the IC50 in [1] came to 234 nM; on D(2) dopamine receptor, 159 nM. For the same compound, the ED50 in the experiment with Rattus norvegicus [2] was more than 10 mg/kg. For the same compound, the MED with Rattus norvegicus [3] and in the experiment on Rattus norvegicus [4] was more than 3.2 in each case.

Consider `Oc1nc2ccc(CCN3CCN(c4cccc5ccccc45)CC3)cc2s1`, for which the IC50 was 2.2 nM in experiment [5], 50 nM in experiment [6] and 24 nM in experiment [7]. The compound further showed an MED in the experiment on Rattus norvegicus [8] of more than 10.

As for `CCN1C(=O)Cc2cc(CCN3CCN(c4cccc5ccccc45)CC3)ccc21`, the IC50 came out at 2.9 nM in [5], 248 nM in experiment [1] and 81.2 nM on D(2) dopamine receptor.

As for `CN1CCN(C2=Nc3cc(Cl)ccc3Nc3ccccc32)CC1` [CLOZAPINE], in the experiment on Rattus norvegicus [2], the 50% effect level (ED50) was put at a dose of 6.9 mg/kg. Moreover, in the experiment with Rattus norvegicus [9], the MED entry is “inactive”.

In [10], `c1ccc2c(N3CCNCC3)cccc2c1` came in with an IC50 of 62 nM.

As to `c1ccc2c(N3CCN(CCc4ccc(-c5csnn5)cc4)CC3)cccc2c1`, the IC50 in experiment [10] came out at 237 nM; in [1], 105 nM; at D(2) dopamine receptor, 83 nM. This compound had an MED in the experiment with Rattus norvegicus [8] of more than 10.

`Oc1nc(-c2ccc(CCN3CCN(c4cccc5ccccc45)CC3)cc2)cs1`: the IC50 in [10] was 249 nM; in experiment [1], 65 nM; on D(2) dopamine receptor it was 80 nM. The compound further gave an ED50 in the experiment on Rattus norvegicus [2] of more than 10 mg/kg. Further, the MED is given as more than 17.8 in the experiment with Rattus norvegicus [8] and 10 with Rattus norvegicus [4].

For `O=C(CCCN1CCC(O)(c2ccc(Cl)cc2)CC1)c1ccc(F)cc1` [HALOPERIDOL], the MED result in the experiment on Rattus norvegicus [9] was “inactive”. The MED with Rattus norvegicus [8] worked out at 0.032.

With `CC1(C)C(=O)Nc2ccc(CCN3CCN(c4cccc5ccccc45)CC3)cc21`, the IC50 worked out at 6.9 nM in experiment [5], 11.8 nM in [11], 40 nM in [1] and 86 nM on D(2) dopamine receptor.

For the compound `O=C1Cc2cc(CCN3CCN(c4cccc5ccccc45)CC3)ccc2N1`, the IC50 in experiment [5] was 4.87 nM; in experiment [6], 20 nM; in [1], 24 nM; on D(2) dopamine receptor, 38 nM. The ED50 came to 13.3 mg/kg in the experiment on Rattus norvegicus [12] and 1.21 mg/kg in the experiment with Rattus norvegicus [2]. Further, the MED in the experiment with Rattus norvegicus [13] was 10; in the experiment on Rattus norvegicus [4], more than 10.

Turning to `CNc1nc(-c2ccc(CCN3CCN(c4cccc5ccccc45)CC3)cc2)cs1`, the IC50 in experiment [14] amounted to 252 nM; at D(2) dopamine receptor, 155 nM. Moreover, in the experiment on Rattus norvegicus [8], the MED was more than 10.

Take `Oc1nc2ccc(CCN3CCN(c4cccc5ccccc45)CC3)cc2o1`: the concentration for half-maximal inhibition (IC50) in [5] amounted to 6.2 nM; in experiment [11], 10 nM; in experiment [1], 45 nM; at D(2) dopamine receptor, 44 nM. Besides, the ED50 in the experiment with Rattus norvegicus [12] worked out at 40.5 mg/kg; in the experiment on Rattus norvegicus [2] it was 1.6 mg/kg. Moreover, the MED in the experiment on Rattus norvegicus [8] was 10; in the experiment on Rattus norvegicus [4], more than 10.

For `Cc1nc(-c2ccc(CCN3CCN(c4cccc5ccccc45)CC3)cc2)cs1`, the IC50 in [1] was determined as 166 nM; on D(2) dopamine receptor, 108 nM. Further, the MED in the experiment on Rattus norvegicus [8] is listed as more than 10.

With `Nc1nc(-c2ccc(CCN3CCN(c4cccc5ccccc45)CC3)cc2)cs1`, the IC50 in experiment [5] worked out at 11 nM; in experiment [6] it was 385 nM; in [1] it was 135 nM; at D(2) dopamine receptor, 72 nM. In addition, in the experiment with Rattus norvegicus [12], it took a dose of 25.3 mg/kg to reach the 50% effect level (ED50). Also, the MED with Rattus norvegicus [15] was found to be 10; in the experiment with Rattus norvegicus [16] it was 32; in the experiment with Rattus norvegicus [13], 3.2.

The values are drawn from ChEMBL document CHEMBL1125261, “1-Naphthylpiperazine derivatives as potential atypical antipsychotic agents” (J Med Chem, 1991).
